Usually Ki stands for a dissociation constant, usually derived from enzyme kinetics or from competition with a known ligand. Broadly, the EC50 is the concentration giving half of the maximal effect. One may read the pKb as the Kb on a negative log10 scale, so that one unit is a factor of ten. High values mean a low Kb, low ones a high Kb.

The values below come from ChEMBL document CHEMBL2086372 (ACS Med Chem Lett, 2012).

The source made the active and inactive calls. The calls are words filed in the database; no cut-off is given here.

Assay [1] concerns the target T1, 5-hydroxytryptamine receptor 1A (Homo sapiens, UniProt P08908).
T1 sequence (P08908 whole entry): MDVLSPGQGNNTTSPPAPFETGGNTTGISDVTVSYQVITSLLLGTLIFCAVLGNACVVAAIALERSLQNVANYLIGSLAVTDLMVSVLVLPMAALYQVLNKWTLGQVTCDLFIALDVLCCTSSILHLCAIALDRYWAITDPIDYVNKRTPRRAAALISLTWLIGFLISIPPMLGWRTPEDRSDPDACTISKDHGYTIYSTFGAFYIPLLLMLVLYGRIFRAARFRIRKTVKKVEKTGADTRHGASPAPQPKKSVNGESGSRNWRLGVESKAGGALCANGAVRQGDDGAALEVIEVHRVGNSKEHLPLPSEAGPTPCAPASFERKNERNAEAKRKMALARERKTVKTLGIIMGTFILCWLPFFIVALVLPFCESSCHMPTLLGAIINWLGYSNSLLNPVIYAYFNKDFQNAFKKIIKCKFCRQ
As to the kind of experiment: Displacement of [3H]8-OH-DPAT from human 5HT1A receptor expressed in HeLa cells after 30 mins. In kind it is cell-based. The method in brief:
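pKi is derived from displacement of [3H]-8-OH-DPAT binding at human cloned 5-HT1A receptor. Values are means ± SEMs of 3–6 separate experiments.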
(In general: Displacement assays read how much labelled ligand stays bound in the presence of the test substance.)

Assay [2] addresses T2, Alpha-2A adrenergic receptor (Homo sapiens, UniProt P08913).
T2 sequence (P08913 whole entry): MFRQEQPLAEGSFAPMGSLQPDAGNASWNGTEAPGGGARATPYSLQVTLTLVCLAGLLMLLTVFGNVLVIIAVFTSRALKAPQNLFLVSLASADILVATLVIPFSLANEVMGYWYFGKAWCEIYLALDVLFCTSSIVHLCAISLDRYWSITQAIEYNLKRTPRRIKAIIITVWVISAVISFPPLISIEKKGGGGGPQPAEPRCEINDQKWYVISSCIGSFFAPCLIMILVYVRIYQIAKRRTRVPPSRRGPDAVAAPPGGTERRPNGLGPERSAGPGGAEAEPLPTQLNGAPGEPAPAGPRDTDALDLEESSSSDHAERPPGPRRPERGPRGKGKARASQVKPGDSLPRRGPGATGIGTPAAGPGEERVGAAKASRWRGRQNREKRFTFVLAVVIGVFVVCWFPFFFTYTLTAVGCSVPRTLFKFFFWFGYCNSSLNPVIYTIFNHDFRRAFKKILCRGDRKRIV
As to the kind of experiment: Displacement of [3H]RX821002 from human alpha2A adrenoceptor expressed in CHO cells after 30 mins by scintillation counting. In kind it is cell-based. The method in brief:
(§1)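 Binding and functional assays run on CHO cells expressing recombinant human α2-AR subtypes. Functional read-outs are agonist potency (pEC50) with intrinsic activity (ia), or antagonist pKb. Affinity is reported as pKi. Values are means ± SEMs of 3–6 separate experiments.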

The target of assay [3] is T3, Alpha-2B adrenergic receptor (Homo sapiens, UniProt P18089).
T3 sequence (P18089 whole entry): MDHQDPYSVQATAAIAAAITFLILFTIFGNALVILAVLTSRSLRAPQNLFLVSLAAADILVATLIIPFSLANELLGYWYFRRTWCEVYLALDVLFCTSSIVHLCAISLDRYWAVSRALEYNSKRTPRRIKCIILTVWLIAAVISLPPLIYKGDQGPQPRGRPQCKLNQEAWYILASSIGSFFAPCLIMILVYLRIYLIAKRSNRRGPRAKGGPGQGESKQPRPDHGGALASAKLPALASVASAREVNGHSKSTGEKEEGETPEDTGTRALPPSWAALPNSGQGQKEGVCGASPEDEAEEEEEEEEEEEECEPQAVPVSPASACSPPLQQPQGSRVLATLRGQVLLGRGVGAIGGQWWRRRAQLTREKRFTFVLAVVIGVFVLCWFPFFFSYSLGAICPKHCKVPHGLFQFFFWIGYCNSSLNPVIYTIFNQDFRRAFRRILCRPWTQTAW
As to the kind of experiment: Displacement of [3H]RX821002 from human alpha2B adrenoceptor expressed in CHO cells after 30 mins by scintillation counting. In kind it is cell-based. The essentials:
as §1

Assay [4] deals with T3, Alpha-2B adrenergic receptor. As to the kind of experiment: Agonist activity at human alpha2B adrenoceptor expressed in CHO cells assessed as extracellular acidification measured after 4 mins by cytosensor microphysiometric analysis.
In assay [5] the test system is Mus musculus. The experiment in a line: Effect on morphine-dependence in CD1 mouse assessed as decrease in naloxone-precipitated jumping at 0.025 mg/kg, ip administered chronically 15 mins prior to each morphine challenge relative to vehicle-treated control. In kind it is functional, organism-based. Details: dose 0.025 mg/kg. The essentials: (§2)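 Acquisition of morphine dependence in mice, tested with repeated ip dosing (racemate 0.05 mg/kg, enantiomers 0.025 mg/kg). Withdrawal was precipitated by naloxone. Scored signs were jumping frequency and somatic signs (rearing, forepaw tremors, teeth chatter). Groups were compared with vehicle and with the morphine group.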

The subject of assay [6] is Mus musculus. The experiment in a line: Effect on morphine-dependence in CD1 mouse assessed as decrease in naloxone-precipitated jumping at 0.025 mg/kg, ip administered acutely 15 mins prior to naloxone challenge relative to vehicle-treated control. Details: dose 0.025 mg/kg. In kind it is functional, organism-based. The method in brief:
(§3)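 Expression of morphine dependence in mice, tested with a single acute ip dose (racemate 0.05 mg/kg, enantiomers 0.025 mg/kg). Withdrawal was precipitated by naloxone in control and morphine-treated mice. Scored signs were jumping frequency and somatic signs (rearing, forepaw tremors, teeth chatter). Groups were compared with vehicle and with the morphine group.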

The subject of assay [7] is Mus musculus. The experiment in a line: Effect on morphine-dependence in CD1 mouse assessed as decrease in naloxone-precipitated rearing at 0.025 mg/kg, ip administered chronically 15 mins prior to each morphine challenge relative to vehicle-treated control. In kind it is functional, organism-based. On the set-up: dose 0.025 mg/kg. The method in brief:
as §2

Assay [8] relates to Mus musculus. As to the kind of experiment: Effect on morphine-dependence in CD1 mouse assessed as decrease in naloxone-precipitated rearing at 0.025 mg/kg, ip administered acutely 15 mins prior to naloxone challenge relative to vehicle-treated control. In kind it is functional, organism-based. Details: dose 0.025 mg/kg. The method in brief: as §3
Assay [9] concerns Mus musculus. As to the kind of experiment: Effect on morphine-dependence in CD1 mouse assessed as decrease in naloxone-precipitated forepaw tremors at 0.025 mg/kg, ip administered chronically 15 mins prior to each morphine challenge relative to vehicle-treated control. In kind it is functional, organism-based. Details: dose 0.025 mg/kg. The method in brief: as §2
Assay [10] relates to Mus musculus. The experiment in a line: Effect on morphine-dependence in CD1 mouse assessed as decrease in naloxone-precipitated forepaw tremors at 0.025 mg/kg, ip administered acutely 15 mins prior to naloxone challenge relative to vehicle-treated control. Details: dose 0.025 mg/kg. In kind it is functional, organism-based. The essentials: as §3
Assay [11] relates to Mus musculus. The experiment in a line: Effect on morphine-dependence in CD1 mouse assessed as decrease in naloxone-precipitated teeth chatter at 0.025 mg/kg, ip administered chronically 15 mins prior to each morphine challenge relative to vehicle-treated control. Details: dose 0.025 mg/kg. In kind it is functional, organism-based. The essentials: as §2
Assay [12] relates to Mus musculus. As to the kind of experiment: Effect on morphine-dependence in CD1 mouse assessed as decrease in naloxone-precipitated teeth chatter at 0.025 mg/kg, ip administered acutely 15 mins prior to naloxone challenge relative to vehicle-treated control. On the set-up: dose 0.025 mg/kg. In kind it is functional, organism-based. The method in brief: as §3
Assay [13] deals with Mus musculus. The experiment in a line: Antidepressant activity in CD1 mouse assessed as decrease in immobility time at 0.025 mg/kg, ip administered 30 mins prior to coadministration with WAY100635 measured after 15 mins by forced swim test relative to vehicle-treated control. In kind it is functional, organism-based. On the set-up: dose 0.025 mg/kg. The method in brief:
(§4)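 Forced swimming test in mice using 0.025 mg/kg ip test dose. It was combined with the 5-HT1A antagonist WAY 100635 (0.1 mg/kg, sc) or with the α2 antagonist yohimbine (1.250 mg/kg, ip). Each antagonist was also given alone. Immobility time is the read-out, given as means ± SEMs of 7–8 animals.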

In assay [14] the test system is Mus musculus. The experiment in a line: Antidepressant activity in CD1 mouse assessed as decrease in immobility time at 0.025 mg/kg, ip administered 15 mins prior to coadministration with yohimbine measured after 15 mins by forced swim test relative to vehicle-treated control. In kind it is functional, organism-based. Details: dose 0.025 mg/kg. The method in brief: as §4

For assay [15], the target named is T4, Alpha-2C adrenergic receptor (Homo sapiens, UniProt P18825).
T4 sequence (P18825 whole entry): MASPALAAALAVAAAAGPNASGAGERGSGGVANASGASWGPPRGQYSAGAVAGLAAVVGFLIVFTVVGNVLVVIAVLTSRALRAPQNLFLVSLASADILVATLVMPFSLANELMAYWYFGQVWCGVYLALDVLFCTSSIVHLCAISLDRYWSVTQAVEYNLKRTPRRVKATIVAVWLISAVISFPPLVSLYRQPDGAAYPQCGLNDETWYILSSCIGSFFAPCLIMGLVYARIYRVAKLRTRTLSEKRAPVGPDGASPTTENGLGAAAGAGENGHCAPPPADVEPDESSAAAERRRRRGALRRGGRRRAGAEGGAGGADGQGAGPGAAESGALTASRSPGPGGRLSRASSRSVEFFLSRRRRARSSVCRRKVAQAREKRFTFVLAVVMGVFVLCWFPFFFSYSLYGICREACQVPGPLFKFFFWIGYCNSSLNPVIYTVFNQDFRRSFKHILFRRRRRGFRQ
As to the kind of experiment: Displacement of [3H]RX821002 from human alpha2C adrenoceptor expressed in CHO cells after 30 mins by scintillation counting. In kind it is cell-based. The essentials:
as §1

Assay [16] has as its target T4, Alpha-2C adrenergic receptor. The experiment in a line: Agonist activity at human alpha2C adrenoceptor expressed in CHO cells assessed as extracellular acidification measured after 4 mins by cytosensor microphysiometric analysis. In kind it is functional, cell-based. The method in brief: as §1
Assay [17] addresses T5, Alpha-2C adrenergic receptor (Homo sapiens) (UniProt P18825).
T5 sequence (whole entry): T4 sequence (P18825 whole entry)
The experiment in a line: Agonist activity at human alpha2C adrenoceptor expressed in CHO cells assessed as extracellular acidification measured after 4 mins by cytosensor microphysiometric analysis relative to control. In kind it is functional, cell-based. The essentials:
as §1

Assay [18] deals with Mus musculus. The experiment in a line: Antidepressant activity in CD1 mouse assessed as decrease in immobility time at 0.1 mg/kg, sc measured after 15 mins by forced swim test relative to vehicle-treated control. In kind it is functional, organism-based. Details: dose 0.1 mg/kg. The essentials: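 Mouse forced swim test scoring immobility time. The 5-HT1A-R antagonist was given alone at 0.1 mg/kg sc. Groups were compared with vehicle-treated mice, with 7–8 animals per group, and data are shown as means ± SEM.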

Assay [19] relates to Mus musculus. As to the kind of experiment: Antidepressant activity in CD1 mouse assessed as decrease in immobility time at 1.25 mg/kg, sc measured after 15 mins by forced swim test relative to vehicle-treated control. In kind it is functional, organism-based. Details: dose 1.25 mg/kg.
Assay [20] deals with T6, 5-hydroxytryptamine receptor 1A (Homo sapiens) (UniProt P08908).
T6 sequence (whole entry): T1 sequence (P08908 whole entry)
As to conditions: HeLa.

Assay [21] addresses T7, Alpha-2A adrenergic receptor (Homo sapiens) (UniProt P08913).
T7 sequence (whole entry): T2 sequence (P08913 whole entry)
The note with it: CHO.

Take `C[C@@H](Oc1ccccc1CC1CC1)C1=NCCN1`: the Ki in [1] is 0.0398 µM; in [2], 0.0447 µM; in assay [3] it was 0.339 µM; in assay [15], 0.234 µM. Besides, the results for the 50% effective concentration (EC50) in [4] and in assay [16] were 3.98 µM and 0.316 µM, respectively. Besides, the result with Mus musculus [5], with Mus musculus [6], in the assay with Mus musculus [7], in the assay with Mus musculus [8], in the assay on Mus musculus [9] and in the assay with Mus musculus [10] was Active. For the same molecule, the result in the assay with Mus musculus [11] and in the assay with Mus musculus [12] was Active. Besides, the outcome in the assay on Mus musculus [13] and in the assay on Mus musculus [14] was inactive. The Intrinsic activity in assay [17] is 0.75.

For the molecule `C[C@H](Oc1ccccc1CC1CC1)C1=NCCN1`, the Ki in assay [1] was 0.00575 µM; in assay [2] it was 0.0417 µM; in [3] it was 0.407 µM; in [15] it was 0.275 µM. The figures for the concentration for a half-maximal effect (EC50) in assay [4] and in assay [16] were 1.58 µM and 0.002 µM, respectively. The outcome in the assay on Mus musculus [5], with Mus musculus [6], in the assay with Mus musculus [7], in the assay with Mus musculus [8], in the assay on Mus musculus [9] and with Mus musculus [10] was Active. Also, the outcome in the assay with Mus musculus [11] and with Mus musculus [12] was Active. For the same molecule, the outcome with Mus musculus [13] and in the assay on Mus musculus [14] was inactive. In [17], the Intrinsic activity worked out at 0.85.

In assay [1], `CC(Oc1c(Cl)cccc1Cl)C1=NCCN1` (stereo not drawn) [LOFEXIDINE] gave a Ki of 0.126 µM.

Take `COC(=O)[C@@H]1[C@H]2C[C@H]3c4[nH]c5ccccc5c4CCN3C[C@@H]2CC[C@@H]1O`: the outcome with Mus musculus [18] and in the assay with Mus musculus [19] was inactive.

Turning to `C=CCc1ccccc1O[C@@H](C)C1=NCCN1`, the affinity in [1] corresponds to a Ki of 0.0355 µM. Moreover, the outcome in the assay on Mus musculus [13] and in the assay with Mus musculus [14] was inactive. The Intrinsic activity in [17] amounted to 0.9. This molecule showed a pD2 in assay [20] of 7.19. The same molecule yielded a negative logarithm of the Kb (pKb) in assay [21] of 7.8.
